ChEMBL document CHEMBL5346953, “Dual Piperidine-Based Histamine H3 and Sigma-1 Receptor Ligands in the Treatment of Nociceptive and Neuropathic Pain” (J Med Chem, 2023)
The source made the active and inactive calls.

Legend:
[1] = tested on: Mus musculus; assay: Antinociceptive activity in loperamide-induced mouse assessed as increase in struggle response latency struggle response latency at 100 ug,ip administration in presence of naloxone-methiodide; type: functional, organism-based; conditions: dose 100.0 µg
[2] = tested on: Mus musculus; assay: Antinociceptive activity in mouse assessed as effect on struggle response latency at 100 ug,ip administration; type: functional, organism-based; conditions: dose 100.0 µg
[3] = tested on: Mus musculus; assay: Antinociceptive activity in loperamide-induced mouse assessed as increase in struggle response latency struggle response latency at 100 ug,ip administration in presence of PRE-084; type: functional, organism-based; conditions: dose 100.0 µg
[4] = tested on: Mus musculus; assay: Effect in loperamide-induced antinociception mouse assessed as increase in struggle response latency at ip administration; type: functional, organism-based
[5] = target: Sigma non-opioid intracellular receptor 1 (Cavia porcellus, UniProt Q60492); assay: Displacement of [3H](+)-pentazocine from sigma 1 receptor in guinea pig brain membrane assessed as inhibition constant by liquid scintillation counter analysis; type: cell membranes
Chain of Sigma non-opioid intracellular receptor 1 (Q60492 whole entry): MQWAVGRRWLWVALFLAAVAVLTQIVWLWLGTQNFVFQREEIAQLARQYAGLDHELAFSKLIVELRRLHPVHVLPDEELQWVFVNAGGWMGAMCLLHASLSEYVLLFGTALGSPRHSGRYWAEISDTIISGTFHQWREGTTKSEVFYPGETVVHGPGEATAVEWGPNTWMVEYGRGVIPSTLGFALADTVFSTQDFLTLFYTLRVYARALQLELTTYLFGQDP

[6] = target: T1, Histamine H3 receptor (Homo sapiens, UniProt Q9Y5N1); assay: Displacement of [3H]Nalpha-methylhistamine from recombinant human histamine H3 receptor stably expressed in HEK293 cells assessed as inhibition constant by competitive binding based radioligand depletion assay; type: cell-based
T1 sequence (Q9Y5N1 whole entry): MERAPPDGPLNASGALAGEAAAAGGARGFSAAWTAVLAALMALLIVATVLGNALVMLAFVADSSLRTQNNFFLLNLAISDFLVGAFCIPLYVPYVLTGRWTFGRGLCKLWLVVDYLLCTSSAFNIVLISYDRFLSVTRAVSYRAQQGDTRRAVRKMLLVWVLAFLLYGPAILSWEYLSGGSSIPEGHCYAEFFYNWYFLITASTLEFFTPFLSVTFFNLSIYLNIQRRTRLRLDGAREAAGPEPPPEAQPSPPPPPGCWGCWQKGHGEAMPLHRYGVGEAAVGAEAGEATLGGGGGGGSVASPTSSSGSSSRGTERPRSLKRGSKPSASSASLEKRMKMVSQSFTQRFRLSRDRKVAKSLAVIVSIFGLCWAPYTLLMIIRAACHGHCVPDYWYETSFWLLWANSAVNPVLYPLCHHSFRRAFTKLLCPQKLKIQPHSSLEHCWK

[7] = target: T1, Histamine H3 receptor; assay: Inhibition of recombinant human histamine H3 receptor stably expressed in HEK293 cells assessed as increase in cAMP accumulation in presence of forskolin incubated for 30 mins by TR-FRET LANCE assay; type: functional, cell-based
[8] = Neurotoxicity against mouse assessed as sedative effect at 15 mg/kg,ip observed after 30 mins of administration; type: toxicity, organism-based; conditions: in vivo, 0.5 h
Procedure, shortened: (§1)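 Spontaneous locomotor activity was recorded in mice after i.p. dosing at 15 or 30 mg/kg, compared with vehicle, as a test of sedation. Analysis was one-way ANOVA. […]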

[9] = Neurotoxicity against mouse assessed as decrease in time spent on rod at 15 mg/kg,ip administration at 24 rpm by rotarod test; type: toxicity, organism-based; conditions: in vivo
Procedure, shortened: (§2)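 Mice received 15 mg/kg i.p. or vehicle. Motor coordination was then measured as time on the rotarod, at 18 and 24 rpm, with a maximum of 60 s.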

[10] = Neurotoxicity against mouse assessed as decrease in time spent on rod at 15 mg/kg,ip administration at 18 rpm by rotarod test; type: toxicity, organism-based; conditions: in vivo; procedure, shortened: as §2
[11] = Neurotoxicity against mouse assessed as impairment of motor coordination at 15 mg/kg,ip administration at 24 rpm by rotarod test; type: toxicity, organism-based; conditions: in vivo; procedure, shortened: as §2
[12] = Neurotoxicity against mouse assessed as impairment of motor coordination at 15 mg/kg,ip administration at 18 rpm by rotarod test; type: toxicity, organism-based; conditions: in vivo; procedure, shortened: as §2
[13] = tested on: Mus musculus; assay: Analgesic activity in CCI-induced neuropathic pain mouse model assessed as effect on spinal response at 10 mg/kg,ip administration measured after 100 mins by tail flick test; type: functional, organism-based
Procedure, shortened: (§3)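 CCI mice tested 14 days after sciatic nerve injury. Groups received i.p. vehicle or drug at 5, 10 or 15 mg/kg. Baselines were taken before injection, with n = 7–8 per group. Read-outs were von Frey (ipsilateral and contralateral paw) at 30, 90 and 180 min, cold plate at 35, 95 and 185 min, and tail flick at 40, 100 and 190 min. Values are %MPE (mean ± SEM), analysed by one-way ANOVA with Bonferroni post hoc.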

[14] = tested on: Mus musculus; assay: Analgesic activity in CCI-induced neuropathic pain mouse model assessed as effect on spinal response at 10 mg/kg,ip administration measured after 40 mins by tail flick test; type: functional, organism-based; procedure, shortened: as §3
[15] = tested on: Mus musculus; assay: Analgesic activity in CCI-induced neuropathic pain mouse model assessed as effect on spinal response at 5 mg/kg,ip administration measured after 40 mins by tail flick test; type: functional, organism-based; procedure, shortened: as §3
[16] = tested on: Mus musculus; assay: Analgesic activity in CCI-induced neuropathic pain mouse model assessed as increase in mechanical paw withdrawal threshold at 10 mg/kg,ip administration measured after 30 mins by von frey test; type: functional, organism-based; procedure, shortened: as §3
[17] = tested on: Mus musculus; assay: Analgesic activity in CCI-induced neuropathic pain mouse model assessed as increase in contralateral paw withdrawal threshold at 10 mg/kg,ip administration measured after 90 mins by von frey test; type: functional, organism-based; procedure, shortened: as §3
[18] = tested on: Mus musculus; assay: Antiallodynic activity against oxaliplatin-induced peripheral neuropathy mouse model assessed as increase in pain threshold baseline at late phase at 15 mg/kg,ip followed by oxaliplatin treatment measured after 7 days by von frey test; type: functional; conditions: time 7 day
Procedure, shortened: (§4)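 Mice with oxaliplatin-induced neuropathy were given the drug as a single dose at 5, 10 or 15 mg/kg. Tactile allodynia was measured by von Frey 3 h (early phase) and 7 days (late phase) after neuropathy induction. Thresholds are expressed relative to each group's pre-oxaliplatin baseline.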

[19] = tested on: Mus musculus; assay: Antinociceptive activity in loperamide-induced mouse assessed as increase in struggle response latency struggle response latency at 25 ug,ip administration in presence of naloxone-methiodide; type: functional, organism-based; conditions: dose 25.0 µg
[20] = tested on: Mus musculus; assay: Antiallodynic activity against oxaliplatin-induced peripheral neuropathy mouse model assessed as increase in pain threshold baseline at late phase at 5 mg/kg,ip followed by oxaliplatin treatment measured after 7 days by von frey test; type: functional; conditions: time 7 day; procedure, shortened: as §4
[21] = tested on: Mus musculus; assay: Antinociceptive activity in loperamide-induced mouse assessed as increase in struggle response latency struggle response latency at 25 ug,ip administration in presence of PRE-084; type: functional, organism-based; conditions: dose 25.0 µg
[22] = tested on: Mus musculus; assay: Analgesic activity in CCI-induced neuropathic pain mouse model assessed as increase in mechanical paw withdrawal threshold at 10 mg/kg,ip administration measured after 180 mins by von frey test; type: functional, organism-based; procedure, shortened: as §3
[23] = tested on: Mus musculus; assay: Analgesic activity in CCI-induced neuropathic pain mouse model assessed as effect on thermal stimuli at 5 mg/kg,ip administration measured after 185 mins by cold plate test; type: functional, organism-based; procedure, shortened: as §3
[24] = tested on: Mus musculus; assay: Antiallodynic activity against oxaliplatin-induced peripheral neuropathy mouse model assessed as increase in pain threshold baseline at early phase at 10 mg/kg,ip followed by oxaliplatin treatment measured after 3 hrs by von frey test; type: functional; procedure, shortened: as §4
[25] = Neurotoxicity against mouse assessed as effect in spontaneous locomotor activity by measuring effective dose at ip administration observed after 30 mins; type: toxicity, organism-based; conditions: in vivo, 0.5 h; procedure, shortened: as §1
[26] = tested on: Mus musculus; assay: Analgesic activity in CCI-induced neuropathic pain mouse model assessed as effect on thermal stimuli at 5 to 15 mg/kg,ip administration measured after 35 mins by cold plate test; type: functional, organism-based; conditions: dose 5-15 mg/kg; procedure, shortened: as §3
[27] = tested on: Mus musculus; assay: Analgesic activity in CCI-induced neuropathic pain mouse model assessed as effect on tactile allodynia at 10 mg/kg,ip administration measured after 30 to 180 mins by von frey test; type: functional, organism-based; conditions: time lower 30.0 min, time upper […]; procedure, shortened: as §3
[28] = tested on: Mus musculus; assay: Anti-hyperalgesic activity in CCI-induced neuropathic pain mouse model assessed as effect on thermal stimuli at 5 to 15 mg/kg,ip administration measured after 95 mins by cold plate test; type: functional, organism-based; conditions: dose 5-15 mg/kg; procedure, shortened: as §3
[29] = tested on: Mus musculus; assay: Analgesic activity in CCI-induced neuropathic pain mouse model assessed as effect on withdrawal threshold at 15 mg/kg,ip administration measured after 30 mins by von frey test; type: functional, organism-based; procedure, shortened: as §3
[30] = tested on: Mus musculus; assay: Analgesic activity in CCI-induced neuropathic pain mouse model assessed as effect on withdrawal threshold at 15 mg/kg,ip administration measured after 90 mins by von frey test; type: functional, organism-based; procedure, shortened: as §3
[31] = tested on: Mus musculus; assay: Antinociceptive activity in Capsaicin-induced nociceptive mouse model assessed as reduction in paw licking at 10 to 30 mg/kg,ip administration followed by capsaicin treatment; type: functional, organism-based; conditions: dose 10-30 mg/kg
Procedure, shortened: (§5)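 Capsaicin was injected intraplantarly into mice pretreated with 10, 15 or 30 mg/kg, with 1% Tween 80 as vehicle. Licking/biting time was scored for 5 min after injection, with 8–10 mice per group, as mean ± SEM. Analysis was one-way ANOVA with Dunnett's test. ED50 was estimated from the dose–response.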

[32] = tested on: Mus musculus; assay: Antiallodynic activity against oxaliplatin-induced peripheral neuropathy mouse model assessed as increase in pain threshold baseline at early phase at 15 mg/kg,ip followed by oxaliplatin treatment measured after 3 hrs by von frey test; type: functional; procedure, shortened: as §4
[33] = tested on: Mus musculus; assay: Analgesic activity in CCI-induced neuropathic pain mouse model assessed as effect on spinal response at 10 mg/kg,ip administration measured after 190 mins by tail flick test; type: functional, organism-based; procedure, shortened: as §3
[34] = tested on: Mus musculus; assay: Antiallodynic activity against oxaliplatin-induced peripheral neuropathy mouse model assessed as increase in pain threshold baseline at late phase at 10 mg/kg,ip followed by oxaliplatin treatment measured after 7 days by von frey test; type: functional; conditions: time 7 day; procedure, shortened: as §4
[35] = tested on: Mus musculus; assay: Analgesic activity in CCI-induced neuropathic pain mouse model assessed as increase in mechanical paw withdrawal threshold at 5 mg/kg,ip administration measured after 30 mins by von frey test; type: functional, organism-based; procedure, shortened: as §3
[36] = tested on: Mus musculus; assay: Analgesic activity in CCI-induced neuropathic pain mouse model assessed as effect on thermal stimuli at 10 mg/kg,ip administration measured after 185 mins by cold plate test; type: functional, organism-based; procedure, shortened: as §3
[37] = tested on: Mus musculus; assay: Analgesic activity in CCI-induced neuropathic pain mouse model assessed as effect on withdrawal threshold at 15 mg/kg,ip administration measured after 180 mins by von frey test; type: functional, organism-based; procedure, shortened: as §3
[38] = Neurotoxicity against mouse assessed as reduction in spontaneous locomotor activity at 15 mg/kg,ip observed after 30 mins of administration; type: toxicity, organism-based; conditions: in vivo, 0.5 h; procedure, shortened: as §1
[39] = tested on: Mus musculus; assay: Analgesic activity in CCI-induced neuropathic pain mouse model assessed as effect on tactile allodynia at 5 mg/kg,ip administration measured after 30 to 180 mins by von frey test; type: functional, organism-based; conditions: time lower 30.0 min, time upper […]; procedure, shortened: as §3
[40] = tested on: Mus musculus; assay: Antiallodynic activity against oxaliplatin-induced peripheral neuropathy mouse model assessed as increase in pain threshold baseline at late phase at 5 mg/kg,ip administrated in presence of oxaliplatin measured after 7 days by von frey test; type: functional, organism-based; conditions: time 7.0 day; procedure, shortened: as §4
[41] = Neurotoxicity against mouse assessed as reduction in spontaneous locomotor activity at 30 mg/kg,ip observed after 30 mins of administration; type: toxicity, organism-based; conditions: in vivo, 0.5 h; procedure, shortened: as §1
[42] = tested on: Mus musculus; assay: Antiallodynic activity against oxaliplatin-induced peripheral neuropathy mouse model assessed as increase in pain threshold baseline at early phase at 5 mg/kg,ip followed by oxaliplatin treatment measured after 3 hrs by von frey test; type: functional; procedure, shortened: as §4
[43] = tested on: Mus musculus; assay: Antinociceptive activity in mouse assessed as effect on struggle response latency at 25 ug,ip administration; type: functional, organism-based; conditions: dose 25.0 µg
[44] = tested on: Mus musculus; assay: Analgesic activity in CCI-induced neuropathic pain mouse model assessed as increase in mechanical paw withdrawal threshold at 10 mg/kg,ip administration measured after 90 mins by von frey test; type: functional, organism-based; procedure, shortened: as §3
[45] = tested on: Mus musculus; assay: Antinociceptive activity in Capsaicin-induced nociceptive mouse model assessed as reduction in biting behavior at 10 to 30 mg/kg,ip administration followed by capsaicin treatment; type: functional, organism-based; conditions: dose 10-30 mg/kg; procedure, shortened: as §5

Cc1cc(OCCN2CCOCC2)nn1-c1ccc2ccccc2c1
Activity [1]: inactive
Activity [2]: inactive
Activity [3]: inactive
Activity [4]: Dose-Dependent Effect

c1cc(OCCCN2CCCCC2)ccc1CN1CCCCC1 [JNJ-5207852]
Ki [5]: 1170 nM

N#Cc1ccc(-c2ccc(OCCCN3CCCCC3)cc2)cc1
Ki [6]: 6.2 nM

c1ccc(Nc2ccc(OCCCN3CCCCC3)cc2)cc1
IC50 [7]: 83.7 nM
Activity [8]: Toxic
Activity [9]: Toxic
Activity [10]: Toxic

c1ccc(-c2ccc(OCCCN3CCCCCC3)cc2)cc1
Activity [11]: Toxic
Activity [12]: Toxic
IC50 [7]: 83.4 nM
Activity [8]: Toxic

N#Cc1ccc(-c2ccc(OCCCN3CCC(c4ccncc4)CC3)cc2)cc1
Activity [13]: Active
Activity [14]: Active
Activity [15]: Active
Activity [11]: Toxic
Activity [16]: Active
Activity [12]: Toxic
Activity [17]: Active
Activity [18]: 69.3%
Activity [19]: inactive
Activity [20]: 77.7%
IC50 [7]: 215 nM
Activity [21]: inactive
Activity [22]: Active
Activity [23]: Active
Activity [24]: 50.4%
ED50 [25]: 21.97 mg/kg
Activity [26]: Active
Activity [27]: inactive
Activity [28]: Active
Activity [29]: inactive
Activity [30]: Active
Activity [31]: Active
Activity [32]: 66.6%
Activity [4]: Dose-Dependent Effect
Activity [33]: Active
Activity [34]: 67.6%
Activity [35]: Active
Activity [36]: Active
Activity [37]: inactive
Activity [38]: Toxic
Activity [39]: inactive
Activity [40]: inactive
Activity [41]: Toxic
Activity [42]: 63.5%
Activity [43]: inactive
Activity [44]: Active
Activity [45]: Active

c1ccc(Cc2ccc(OCCCN3CCCCC3)cc2)cc1
Ki [6]: 27.5 nM
